Reference: ChEMBL document CHEMBL5678802, “Small-molecule p21-activated kinase inhibitor PF-3758309 is a potent inhibitor of oncogenic signaling and tumor growth” (Proc Natl Acad Sci U S A, 2010)
The source made the active and inactive calls. The rule behind the calls is not given here.

Legend:
COLO 320DM = assay: Inhibition of anchorage independent cell growth in human COLO 320DM cells incubated for 6 days by Alamar blue reagent based fluorescence plate reader analysis; type: functional; conditions: 144 h
HEK293 = assay: Inhibition of YFP/YFP variant coding sequence fused Mnk1/p38alpha (unknown origin) expressed in HEK293 cells incubated for 8 to 24 hrs by fluorescence based analysis; type: cell-based; conditions: Homo sapiens, time 8-24 hrs
CAMA-1 = assay: Antiproliferative activity against human CAMA-1 cells assessed as inhibition of cell proliferation incubated for 3 days by CellTiter-Glo Luminescent Cell Viability Assay; type: functional, cell-based; conditions: CAMA-1, 72 h
Summary of the method: (§1)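 Cancer cell lines seeded in 384-well plates on day 1; compound added on day 2 and left for 3 days. On day 5 all medium was aspirated, and viable cells were quantified by CellTiter-Glo luminescence, which measures cellular ATP. Dose-dependent effects on proliferation were determined.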

[1] = target: Proto-oncogene tyrosine-protein kinase Src (Homo sapiens, UniProt P12931); assay: Inhibition of human SRC in presence of ATP
MDA-MB-361 = assay: Antiproliferative activity against human MDA-MB-361 cells assessed as inhibition of cell proliferation incubated for 3 days by CellTiter-Glo Luminescent Cell Viability Assay; type: functional, cell-based; conditions: MDA-MB-361, 72 h; summary of the method: as §1
[2] = Antiproliferative activity against human 184A1 cells assessed as inhibition of cell proliferation incubated for 3 days by CellTiter-Glo Luminescent Cell Viability Assay; type: functional, cell-based; conditions: 184A1, 72 h; summary of the method: as §1
LS-123 = assay: Antiproliferative activity against human LS-123 cells assessed as inhibition of cell proliferation incubated for 3 days by CellTiter-Glo Luminescent Cell Viability Assay; type: functional, cell-based; conditions: LS-123, 72 h; summary of the method: as §1
HCT-116 [3] = assay: Antitumor activity against human HCT-116 cells xenografted in nude mouse assessed as tumor growth inhibition at 3.3 mg/kg administered via pump for 9 days relative to control; type: functional; conditions: HCT-116, 216 h, time 9 day, read-out: TGI
NCI-H23 = assay: Antiproliferative activity against human NCI-H23 cells assessed as inhibition of cell proliferation incubated for 3 days by CellTiter-Glo Luminescent Cell Viability Assay; type: functional, cell-based; conditions: NCI-H23, 72 h
Summary of the method: (§2)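 Cells of each line were plated in 384-well plates on day 1 and exposed to compound from day 2 for 3 days. On day 5 all medium was aspirated. Viable cell number was read by CellTiter-Glo luminescence, which quantifies cellular ATP.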

BXPC-3 = assay: Antiproliferative activity against human BXPC-3 cells assessed as inhibition of cell proliferation incubated for 3 days by CellTiter-Glo Luminescent Cell Viability Assay; type: functional, cell-based; conditions: BXPC-3, 72 h; summary of the method: as §1
HCT-116 [4] = assay: Antitumor activity against human HCT-116 cells xenografted in nude mouse assessed as inhibition of [3H]FLT uptake at 25 mg/kg, po administered once a day for 2 day and measured after 2 hrs post [3H]FLT administration by scintillation counter analysis relative to control; type: functional; conditions: HCT-116, 48 h
Summary of the method: (§3)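 HCT116 xenograft mice (tumors 300–350 mm3, n = 5 per group) received oral vehicle or compound, with harvests on days 2, 3 and 6. Isoflurane-anesthetized mice were given [3H]FLT (15 nCi/g, i.p.) 2 h before killing. Tumor and liver were weighed, solubilized and scintillation-counted. SUV = C/(ID/W), and uptake is reported as the tumor-to-liver SUV ratio.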

Caco-2 = assay: Antiproliferative activity against human Caco-2 cells assessed as inhibition of cell proliferation incubated for 3 days by CellTiter-Glo Luminescent Cell Viability Assay; type: functional, cell-based; conditions: Caco-2, 72 h; summary of the method: as §1
NCI-H358 = assay: Antiproliferative activity against human NCI-H358 cells assessed as inhibition of cell proliferation incubated for 3 days by CellTiter-Glo Luminescent Cell Viability Assay; type: functional, cell-based; conditions: NCI-H358, 72 h; summary of the method: as §2
[5] = target: Protein kinase C gamma type (Homo sapiens, UniProt P05129); assay: Inhibition of human PKCgamma in presence of ATP
[6] = target: T1, Serine/threonine-protein kinase D1 (Homo sapiens, UniProt Q15139); assay: Inhibition of human PKCmu in presence of ATP by cellular assay
T1 sequence (Q15139 whole entry): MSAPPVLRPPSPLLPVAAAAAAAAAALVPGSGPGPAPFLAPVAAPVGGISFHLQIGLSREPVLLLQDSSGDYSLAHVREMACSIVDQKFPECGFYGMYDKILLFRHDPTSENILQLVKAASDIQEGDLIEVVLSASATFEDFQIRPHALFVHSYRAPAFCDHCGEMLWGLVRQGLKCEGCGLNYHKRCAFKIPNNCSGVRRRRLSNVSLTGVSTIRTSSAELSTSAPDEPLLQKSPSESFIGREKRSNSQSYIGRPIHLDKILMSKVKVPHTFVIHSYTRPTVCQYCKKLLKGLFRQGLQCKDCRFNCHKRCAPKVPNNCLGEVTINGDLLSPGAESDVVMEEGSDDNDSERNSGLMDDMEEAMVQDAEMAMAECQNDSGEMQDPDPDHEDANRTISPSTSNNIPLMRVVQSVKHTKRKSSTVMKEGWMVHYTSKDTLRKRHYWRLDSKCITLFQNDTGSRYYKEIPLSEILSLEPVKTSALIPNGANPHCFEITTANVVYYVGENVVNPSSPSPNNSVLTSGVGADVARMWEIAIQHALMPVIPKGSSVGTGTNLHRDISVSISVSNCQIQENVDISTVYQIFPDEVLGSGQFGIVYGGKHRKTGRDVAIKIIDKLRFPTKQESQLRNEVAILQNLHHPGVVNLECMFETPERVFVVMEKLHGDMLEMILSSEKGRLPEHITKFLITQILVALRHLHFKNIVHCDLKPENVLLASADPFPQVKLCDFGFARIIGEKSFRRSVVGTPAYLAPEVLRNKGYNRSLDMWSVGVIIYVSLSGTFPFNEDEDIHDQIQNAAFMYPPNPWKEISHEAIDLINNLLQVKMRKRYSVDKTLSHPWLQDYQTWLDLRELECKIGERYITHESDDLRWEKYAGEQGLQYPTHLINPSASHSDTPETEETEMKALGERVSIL

DLD-1 = assay: Antiproliferative activity against human DLD-1 cells assessed as inhibition of cell proliferation incubated for 3 days by CellTiter-Glo Luminescent Cell Viability Assay; type: functional, cell-based; conditions: DLD-1, 72 h; summary of the method: as §1
NCI-H2087 = assay: Inhibition of anchorage independent cell growth in human NCI-H2087 cells incubated for 6 days by Alamar blue reagent based fluorescence plate reader analysis; type: functional; conditions: NCI-H2087, 144 h
HCT-116 [7] = assay: Antitumor activity against human HCT-116 cells xenografted in nude mouse assessed as reduction in STAT6 phosphorylation at Y641 residue at 15 to 150 mg/kg/day administered via pump for 18 hrs by Reverse-Phase protein array analysis; type: functional, organism-based; conditions: dose 15-150 mg/kg/day
HCT-116 [8] = assay: Antitumor activity against human HCT-116 cells xenografted in nude mouse assessed as inhibition of [3H]FLT uptake at 25 mg/kg, po administered once a day for 6 day and measured after 2 hrs post [3H]FLT administration by scintillation counter analysis relative to control; type: functional; conditions: HCT-116, 144 h; summary of the method: as §3
HCT-116 [9] = assay: Antitumor activity against human HCT-116 cells xenografted in nude mouse assessed as reduction in AKT1 phosphorylation at S473 residue at 15 to 150 mg/kg/day administered via pump for 18 hrs by Reverse-Phase protein array analysis; type: functional, organism-based; conditions: dose 15-150 mg/kg/day

Proto-oncogene tyrosine-protein kinase Src, sequence (P12931 2-536 limits assumed): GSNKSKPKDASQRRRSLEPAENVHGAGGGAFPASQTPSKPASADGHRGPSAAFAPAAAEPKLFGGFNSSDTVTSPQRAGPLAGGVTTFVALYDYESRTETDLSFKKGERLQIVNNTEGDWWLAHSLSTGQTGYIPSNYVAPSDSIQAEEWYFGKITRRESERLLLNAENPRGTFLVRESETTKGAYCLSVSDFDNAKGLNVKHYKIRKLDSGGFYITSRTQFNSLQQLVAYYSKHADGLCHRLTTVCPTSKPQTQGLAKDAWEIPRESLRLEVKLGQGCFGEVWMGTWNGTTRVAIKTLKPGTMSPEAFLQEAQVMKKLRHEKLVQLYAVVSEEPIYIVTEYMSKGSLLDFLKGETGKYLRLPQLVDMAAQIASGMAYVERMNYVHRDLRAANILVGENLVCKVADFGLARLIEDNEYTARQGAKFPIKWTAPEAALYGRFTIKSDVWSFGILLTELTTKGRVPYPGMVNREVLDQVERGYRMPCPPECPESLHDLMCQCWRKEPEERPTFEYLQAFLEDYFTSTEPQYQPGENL

What does the source list for `Cc1nc(Nc2n[nH]c3c2CN(C(=O)N[C@H](CN(C)C)c2ccccc2)C3(C)C)c2sccc2n1` [PF-03758309]?
IC50 (COLO 320DM): 0.373 µM; inhibition (HEK293): Active; IC50 (CAMA-1): 0.0027 µM; IC50 [1]: 0.055 µM; IC50 (MDA-MB-361): 0.0069 µM; IC50 [2]: 0.00083 µM; IC50 (LS-123): 10 µM; inhibition in vivo at 3.3 mg/kg (HCT-116 [3]): 114%; IC50 (NCI-H23): 0.025 µM; IC50 (BXPC-3): 0.039 µM; inhibition in vivo at 25 mg/kg (HCT-116 [4]): 35.3%; IC50 (Caco-2): 10 µM; IC50 (NCI-H358): 0.011 µM; IC50 [5]: 0.0592 µM; IC50 [6]: 2.83 µM; IC50 (DLD-1): 10 µM; IC50 (NCI-H2087): 0.00136 µM; Activity (HCT-116 [7]): Active; inhibition in vivo at 25 mg/kg (HCT-116 [8]): 43.1%; Activity (HCT-116 [9]): Active
